ALR H2O2 inh – inhibitors of human ALR sulfhydryl oxidase, primary screen, biochemical, H2O2 detection, HRP-luminol luminescence, single point. FAD-linked sulfhydryl oxidase ALR (Homo sapiens), P55789. purified ALR, DTT oxidation. inhibition, % (concentration not given with the values). 3.8% of 290,000 active. AID 485317, 2010;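 active = mean replicate inhibition above about 79%, with every replicate also reaching it, limit read from the data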
Target sequence (P55789 whole entry, looked up): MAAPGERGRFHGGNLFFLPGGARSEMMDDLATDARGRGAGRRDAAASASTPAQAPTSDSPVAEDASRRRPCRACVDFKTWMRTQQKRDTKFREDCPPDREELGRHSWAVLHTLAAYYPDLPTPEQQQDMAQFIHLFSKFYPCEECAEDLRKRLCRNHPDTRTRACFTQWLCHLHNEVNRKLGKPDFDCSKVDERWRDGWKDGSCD
HSF1 inhib – HSF1 inhibitors in luciferase reporter cells, primary screen, cell-based, NIH3T3, luminescence; 0.77% of 300,000 active; NIH3T3-HGL HSE-luciferase, MG132-induced, luminescence 8 h; hits give low values; activity change, negative = inhibition, % at 7.5 µM (by protocol); AID 2098, 2009;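 active = more than half of replicate wells show activity change below -50%, luminescence cut by over half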;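 also: luciferase reports HSF-1 transcriptional activity via heat shock element; 0% = median of DMSO wells and -100% = zero luminescence signal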
PHOSPHO1 block – PubChem AID 1565. Phosphoethanolamine/phosphocholine phosphatase (Homo sapiens), Q8TCT1. recombinant PHOSPHO1, absorbance phosphatase assay. inhibition, % at 13.3 µM. 1.1% of 290,000 active; in the data active = inhibition above about 60%
AI-2 QS modul – Vibrio harveyi AI-2 quorum sensing modulators, primary screen, JMH597 strain, luminescence/OD600 ratio; 0.4% of 300,000 active; Vibrio harveyi JMH597 AI-2 luminescence/OD600 ratio, 9 h; hits give low values; strain lacks LuxN and CqsS sensors; 0 = neutral-control median; activity change, % at 7.5 µM; in the data active = activity change below about -75%, passing the limit was not always enough;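 also: luminescence divided by OD600 gain over 9 h not by final OD600 alone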
HSF-1 act – HSF-1 activators, primary screen, NIH3T3-HGL cells, MG132 stress, luminescence, single point; activation, % at 9 µM; 1.7% of 300,000 active; NIH3T3-HGL HSF-1 luciferase reporter, 8 h; 100% = twice DMSO control signal; AID 504408, 2011;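 active = mean replicate activation of at least 50% with a set share of replicates each reaching 50%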;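 also: 0% = median of the neutral control wells and 100% = twice that signal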
core dimer inh – inhibitors of HCV core protein dimerization, primary screen, biochemical, TR-FRET, high-throughput | AID 1899, 2009 | inhibition, % at 5 µM | 0.33% of 300,000 active | TR-FRET GST/Flag-core106 dimerization, 1536-well;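 active = inhibition above the mean of all tested compounds plus 3 SD, set per screening campaign, cut at about 45% in these data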
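Material: Tagged HCV core106 pair (GST and Flag) | Amount: GST-core106 13.5 nM, Flag-core106 17 nM | Medium: KF-containing HEPES buffer, pH 7.45, DTT, CHAPS, BSA | Reagent: Eu donor and XL665 acceptor anti-tag antibodies | Schedule: 4 h at 22.5 °C | Technique: Time-resolved FRET, ex 340 nm, em 617 and 671 nm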
Active calls of the source: *; . = no result given. This is a sample that favours compounds with a hit; in the whole collection about 6.8% have one here.

SMILES	ALR H2O2 inh	HSF1 inhib	PHOSPHO1 block	AI-2 QS modul	HSF-1 act	core dimer inh
CC(C)Oc1ccc(S(=O)(=O)N2CCOCC2)cc1NC(=O)Cc1cccs1	.	0	.	28	-1	5
CC(=O)Oc1ccc(C(=O)Cc2ccc3ccccc3n2)c(O)c1C	-8	47	15	16	76*	9
Cc1cccc(C2CC3(CC(C)(C)NC(=S)N3)Oc3cc(O)ccc32)c1 (configuration not stated)	2	2	42	5	10	6
Cc1ccc(C(=O)NCCCNC(=O)c2ccccn2)cc1	-7	-3	16	14	6	6
CCCCCCOC1(c2ccccc2)OC(=O)c2ccccc21 (configuration not stated)	-7	8	5	14	22	-5
COc1ccccc1-c1c(C#N)c(N)nc2c1CCc1ccccc1-2	-133	41	1	15	60*	5
CNC(=S)NNC(=O)COc1ccccc1C	8	15	-113	17	57*	-3
Cc1ccc(S(=O)(=O)N(C)C)cc1NC(=S)N(C)C1CCN(C)CC1	-9	6	18	3	55*	5
Cc1ccc(Nc2c(-c3ccccn3)nc3cccc(C)n23)cc1	99*	-14	-3	-80*	-33	-2
Cc1cc(NC(=O)CSc2nnc(COc3ccccc3)n2Cc2ccco2)no1	0	-1	16	9	-1	-5
CC(C)(C)CC(C)(C)NC(=S)Nc1ccc2nc(-c3ccccn3)c(-c3ccccn3)nc2c1	-14	14	96*	24	23	3
CCOC(=O)c1nnn(CC(=O)N2N=C(c3ccccc3)CC2c2ccccc2)c1C(=O)OCC (configuration not stated)	.	-3	-13	5	22	25
Cc1cc(C(=O)CSc2nnc(N)s2)c(C)n1Cc1ccco1	8	26	-10	14	14	23
CCSc1nc2c(c(=O)[nH]c(=O)n2C)n1CC(O)COc1ccccc1C (configuration not stated)	-4	0	4	15	5	-3
CCN(CC)C(=O)COC(=O)c1ccc(C)c(NC(=O)c2ccco2)c1	1	-59*	-4	23	-67	1
O=C(Cn1cnc(S(=O)(=O)N2CCCC2)c1)Nc1ccc(OC(F)(F)F)cc1	-3	-4	32	23	7	-12
COCCn1c(SCC(=O)Nc2cccc(C)c2)nnc1C(C)C	.	0	1	6	-7	-1
CC(=O)Nc1ccc(C(=O)Cn2nnc3ccccc3c2=O)cc1	-4	2	-2	19	7	0
COc1cc(/C=C2\SC(=S)N(NC(=O)c3ccccc3O)C2=O)ccc1O	99*	-3	24	37	4	-36
CCOC(=O)c1cc2sc(C)cc2n1CC(=O)N1CCN(C(=O)c2ccco2)CC1	99*	-5	26	17	13	4
COC(=O)c1cccc(C23CC4(C2)[C@H](CN(Cc2cccnc2)[C@@H]4c2ccccc2)C3c2ccc(C(F)(F)F)cc2)c1 (some centres not stated)	-1	0	31	28	1	5
C/C=C/Cn1c(SC)nc2c1c(=O)[nH]c(=O)n2C	0	-3	71*	11	17	-8
CCCCNC(=O)c1onc(CSc2cccc(Cl)c2)c1C(=O)O	59	-68*	12	1	-76	-3
O=C(CSc1nc2ccccc2c(=O)n1Cc1ccc(Cl)cc1)NCc1cccs1	.	-4	-9	13	-4	7
O=C(NC(=S)N1CCN(c2ccc([N+](=O)[O-])cc2Cl)CC1)c1ccco1	-12	43	-21	5	55*	-2
